PAD4 FP inh = PAD4 (human) enzyme inhibition | actives 0.41% (n = 330,000) | recombinant PAD4, RCA probe fluorescence polarization | Q9UM07 | inhibition, % at 6.36 µM;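 active = percent inhibition above a cutoff equal to the mean of all tested compounds plus 3 SD, cut at about 15% in these data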;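 note: 0% = PAD4 with RCA probe and DMSO and 100% = probe without PAD4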
Fh CTSL1 inh = cathepsin L1 inhibition, PFM18AAP counter-screen | recombinant F. hepatica cathepsin L1, Z-Leu-Arg-MCA fluorescence | inhibition, % at 5.96 µM | actives 0.49% (n = 300,000) | AID 1906;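 active = inhibition above the mean of all tested compounds plus 3 SD, set per screening campaign, cut at about 17% in these data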;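 note: 0% = plate median of test compound wells and 100% = 1 µM Z-Phe-Ala-diazomethylketone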
TDP2 absorb = blocks human TDP2 phosphodiesterase activity | O95551 | recombinant TDP2, T5PNP hydrolysis, p-nitrophenol absorbance 415 nm | inhibition, % at 12.8 µM | actives 0.34% (n = 370,000);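 active = inhibition above the mean of all tested compounds plus 3 SD, set per campaign, cut at about 25% in these data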;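 note: 0% = DMSO with enzyme and 100% = buffer with substrate but no TDP2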
Target sequence (O95551 whole entry, looked up): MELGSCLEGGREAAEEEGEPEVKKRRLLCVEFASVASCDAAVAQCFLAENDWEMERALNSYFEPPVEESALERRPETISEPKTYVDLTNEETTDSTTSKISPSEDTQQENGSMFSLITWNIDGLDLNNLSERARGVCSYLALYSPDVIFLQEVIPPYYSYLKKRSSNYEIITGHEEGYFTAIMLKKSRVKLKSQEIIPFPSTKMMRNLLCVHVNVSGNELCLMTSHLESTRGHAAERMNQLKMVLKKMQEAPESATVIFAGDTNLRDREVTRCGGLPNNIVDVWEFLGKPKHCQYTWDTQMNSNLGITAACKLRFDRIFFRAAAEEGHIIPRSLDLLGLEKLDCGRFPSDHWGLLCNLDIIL
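System – recombinant human TDP2 · Amount – 120 nM TDP2 per well · Buffer or medium – Mg2+-containing Tris-HCl buffer, pH 7.5 · Reagent – T5PNP substrate, 5 mM · Dosing – 12.8 µM single point, 1% DMSO · Incubation – 2 h at 37 °C · Measured by – epi absorbance · Read-out basis – percent inhibition · Benchmarks – high control without enzyme, low control DMSO plus TDP2 · Repeats – singlicate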
GSTO1 counter = blocks human GSTO1 in RBBP9 counter-screen | inhibition, % at 5.96 µM | recombinant GSTO1, activity-based probe fluorescence polarization | AID 1974 | P78417 | actives 1.1% (n = 300,000);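 active = inhibition above the campaign mean inhibition plus 3 SD, cut at about 35% in these data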;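 note: 0% = GSTO1-1 with DMSO and 100% = wells lacking GSTO1-1 enzyme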
Target sequence (P78417 whole entry, looked up): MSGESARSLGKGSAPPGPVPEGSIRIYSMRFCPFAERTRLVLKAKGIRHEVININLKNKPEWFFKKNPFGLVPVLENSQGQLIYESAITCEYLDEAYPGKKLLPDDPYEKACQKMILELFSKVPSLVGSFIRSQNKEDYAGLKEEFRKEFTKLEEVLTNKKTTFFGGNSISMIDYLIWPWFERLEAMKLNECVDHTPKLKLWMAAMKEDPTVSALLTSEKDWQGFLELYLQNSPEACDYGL
GSTO1 confirm = GSTO1 (human) inhibition, confirmation; recombinant GSTO1, probe fluorescence polarization; actives 54% (n = 2,400); shares compounds with GSTO1 counter; inhibition, % at 5.96 µM; AID 2176;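 active = inhibition above the primary screen's cutoff, its mean inhibition plus 3 SD, cut at about 35% in these data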;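 note: loss of polarization as inhibitors block binding of rhodamine sulfonate ester activity probe; 0% = GSTO1 with DMSO and 100% = wells lacking GSTO1 enzyme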
* marks the source's active call; other numbers are inactive results; · = no result given. Shown are actives, neighbours in structure and some others; about 1.4% of the full set was active somewhere.

SMILES	PAD4 FP inh	Fh CTSL1 inh	TDP2 absorb	GSTO1 counter	GSTO1 confirm
Cc1cc(/C=C2\SC(=S)NC2=O)c(C)n1C1CC1	-5	2	7	40*	51*
Clc1cccc(CN2CCN(c3ncc(Cc4ccccc4)cn3)CC2)c1Cl	·	·	0	·	·
O=C1c2c(O)cccc2Cc2cccc(O)c21	-7	3	5	45*	6
COc1cc(-c2nnc(SCc3cc(=O)oc4cc(O)c(O)cc34)o2)cc(OC)c1OC	2	2	1	59*	39*
CCCC[n+]1ccn(C2=C([O-])c3ccccc3C(=O)/C2=N\S(=O)(=O)c2ccc(Br)cc2)c1	-10	7	3	78*	74*
O=C1COc2ccc(S(=O)(=O)NCc3ccccc3)cc2N1	-9	1	1	36*	·
O=[N+]([O-])c1ccc(O)c(/C=N/Nc2nn[nH]n2)c1	1	4	-5	47*	9
Cc1cc(C)n2c(=O)c3ccc(Cl)cc3nc2c1C#N	-10	-1	-8	53*	2
Cc1[nH]n(-c2ccccc2)c(=O)c1C(C[N+](=O)[O-])c1ccccc1Cl (stereo unspecified)	-15	-5	3	43*	16
O=C(NC1CCCC1)c1ccc(COc2ccccc2)o1	·	·	0	·	·
CN(C)/C=N/NC(=O)c1ccccc1	-6	-2	-10	-4	·
C=CCN=c1scc(C)n1/N=C/c1ccc(O)c(O)c1	-4	1	-7	95*	9
Nc1ccc(S(=O)(=O)Nc2ccc(S(N)(=O)=O)cc2)cc1	2	1	16	6	·
CC(C)c1ccc(NS(=O)(=O)c2ccc3c(c2)oc(=O)n3C)cc1	-1	0	-2	65*	65*
CCCc1ccc(C(=O)N2CCN(c3ccccc3OCC)CC2)cc1	2	2	-10	46*	3
CCOc1ccc2nc(N3C(=O)/C(=C/c4ccccc4)NC3=S)sc2c1	3	5	-7	59*	55*
Cc1ccccc1-n1c(SCc2csc(Nc3ccccc3)n2)nnc1-c1cccnc1	-3	-3	7	1	·
COP(=O)(CC(=O)O)C(CC(C)C)NC(=O)OCc1ccccc1 (stereo unspecified)	·	·	3	·	·
Nn1c(SCC(=O)Nc2cccc3ccccc23)nnc1-c1cc(-c2ccc(Cl)cc2)n[nH]1	·	·	6	·	·
CCOCCCNC1=C(Cl)C(=O)c2ccccc2C1=O	-13	3	-2	65*	25
C=CCOC(=O)Nc1nc(CCNC(=O)OC(C)(C)C)c(C(=O)OC)s1	·	·	-6	·	·
COc1ccc2nc(Nc3sc4c(c3C(N)=O)CCCC4)sc2c1	-57	3	-6	42*	25
COc1cccc(NC(=O)c2nnn(CC(=O)Nc3cc(C)cc(C)c3)c2N)c1	-2	0	-2	-6	·
O=C(C1CCCN1S(=O)(=O)c1cccs1)N1CCc2ccccc2C1 (stereo unspecified)	·	·	-6	·	·
CN(C)c1ccc(N2CN=C3SCC(=O)N3C2)cc1	12	-4	12	72*	4
SMILES	PAD4 FP inh	Fh CTSL1 inh	TDP2 absorb	GSTO1 counter	GSTO1 confirm
COc1cccc(NC(=S)N/N=C2\CC3CCC2(C)C3(C)C)c1 (stereo unspecified)	-1	4	-7	-11	·
C/C(=N/NC(=O)Cc1cc(=O)[nH][nH]1)c1ccc([N+](=O)[O-])cc1	-10	4	-3	57*	6
CCn1cc(NC(=O)CCl)c(C)n1	0	5	·	72*	81*
Cc1ccc(Cl)c(NC(=O)COC(=O)c2ccccc2C(=O)c2ccc(Cl)c([N+](=O)[O-])c2)c1Cl	1	5	1	49*	52*
O=C1C(NS(=O)(=O)c2cccs2)=C(N2CCN(c3cccc(C(F)(F)F)c3)CC2)C(=O)c2ccccc21	-9	0	6	48*	14
CC(=O)c1ccc(OCC(=O)N2CCCC2c2ccc3c(c2)OCCCO3)cc1 (stereo unspecified)	6	·	7	·	·
CCOC(=O)c1ccccc1NS(=O)(=O)c1ccc(OCC)cc1	-1	3	0	4	·
OC(c1ccccc1)C1(c2ccccc2)CCN(Cc2ccccc2)CC1 (stereo unspecified)	·	·	5	·	·
COc1ccc(C(=O)N/N=C/c2ccc3cccc(O)c3n2)cc1	-26	3	-5	41*	6
CCCCc1cccc2[nH]cc(C)c12	·	·	4	·	·
CC(=O)c1ccccc1Oc1cc(NN2CCCCC2)c([N+](=O)[O-])cc1[N+](=O)[O-]	-1	1	-6	2	·
Cn1c(SCC(=O)Nc2ccc(C(=O)O)cc2)nnc1-c1ccccn1	·	·	-1	·	·
CCCN1CCS(=O)(=O)N(Cc2cn(Cc3ccc(OC)cc3)nn2)C(C(=O)OC)C1 (stereo unspecified)	·	·	9	·	·
Cc1nc2ccccc2c(=O)n1/N=C/c1c(O)ccc2ccccc12	-6	5	14	63*	3
O=C(NCc1ccc2[nH]c3c(c2c1)CCCC3)N1CCOCC1	-17	3	·	49*	59*
C=CC1=C2C=C(C3CC3)N(CC3CC3)C=C2C(=O)C(C)(OC(=O)c2ccco2)C1=O (stereo unspecified)	1	3	14	20	·
N#Cc1c(NCCN)nc(-c2ccco2)c2c1CCCC2	6	11	-5	5	·
COc1ccc(S(=O)(=O)n2oc(=O)cc2-c2ccccc2)cc1	1	0	-11	-1	·
COc1ccccc1N1CCN(S(=O)(=O)c2ccc3c(c2)CCC(=O)N3)CC1	·	·	-1	·	·
COC(=O)\C(C(C)=O)=C(/C=C/C=C/C=C/N(C)C)N(C)C	4	0	6	38*	-44
CCC1=NNc2cccc3c(OC)ccc1c23	37*	4	·	73*	27
COC(=O)CCC(=O)OC1(C)C(=O)C2=CN(Cc3ccc(OC)cc3)C(c3ccc(OC)cc3)=CC2=C(Br)C1=O (stereo unspecified)	-13	-6	10	38*	39*
Clc1cccc(CNC2CCC23CCCCC3)c1 (stereo unspecified)	·	·	2	·	·

Screening results: PubChem BioAssay, The Scripps Research Institute Molecular Screening Center
